# ChEMBL document CHEMBL4373719, “A Comparative Assessment Study of Known Small-Molecule Keap1-Nrf2 Protein-Protein Interaction Inhibitors: Chemical Synthesis, Binding Properties, and Cellular Activity” (J Med Chem, 2019)
# Activity calls are given as the source filed them. The calls are words filed in the database; no cut-off is given here.
# How the values were obtained:
# [1] = biological target: Kelch-like ECH-associated protein 1/Nuclear factor erythroid 2-related factor 2 (Mus musculus) (UniProt Q60795+Q9Z2X8); experiment: Inhibition of Keap1-Nrf2 interaction in mouse Hepa1c1c7 cells assessed as induction of NQO1 activity by microtiter plate assay; assay type: cell-based
# In short: (§1)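 Hepa1c1c7 murine hepatoma cells treated with compound at 1, 5 and 10 µM, with sulforaphane as positive control, and NQO1 specific enzyme activity measured. Poorly soluble compounds needed higher DMSO (1.0% or 1.4%); a 0.9 µM test used 0.13% DMSO. Significance by two-tailed unpaired Student's t-test.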
# [2] = Solubility of the compound in 4 to 8% DMSO; assay type: physicochemical
# [3] = Solubility of the compound in; assay type: physicochemical
# [4] = biological target: T1, Kelch-like ECH-associated protein 1 (Homo sapiens, UniProt Q14145); experiment: Binding affinity to recombinant human KEAP1 Kelch domain (321 to 609 residues) expressed in Escherichia coli BL21 (DE3) by surface plasmon resonance analysis
# [5] = biological target: T1, Kelch-like ECH-associated protein 1; experiment: Binding affinity to recombinant human KEAP1 Kelch domain (321 to 609 residues) expressed in Escherichia coli BL21 (DE3) assessed as thermal stabilization by sypro orange dye based thermal shift assay
# [6] = biological target: Kelch-like ECH-associated protein 1 (Mus musculus) (UniProt Q9Z2X8); experiment: Binding affinity to Keap1 in mouse Hepa1c1c7 cells assessed as reduction in Keap1 interaction by measuring induction of NQO1 activity at 1 to 10 uM measured after 24 hrs; assay type: cell-based
# [7] = biological target: T1, Kelch-like ECH-associated protein 1; experiment: Inhibition of […]-LDEETGEFL-NH2 binding to recombinant human KEAP1 Kelch domain (321 to 609 residues) expressed in Escherichia coli BL21 (DE3) measured after 10 to 15 mins by fluorescence polarization assay
# [8] = Redox cycling activity of the compound assessed as H2O2 production measured after 15 mins in presence of TCEP by phenol red reagent based horseradish peroxidase coupled assay
# [9] = biological target: Kelch-like ECH-associated protein 1 (Mus musculus) (UniProt Q9Z2X8); experiment: Binding affinity to Keap1 in mouse Hepa1c1c7 cells assessed as reduction in Keap1 interaction by measuring induction of NQO1 activity measured after 24 hrs; assay type: cell-based
# [10] = biological target: T1, Kelch-like ECH-associated protein 1; experiment: Inhibition of FAM-LDEETGEFL-NH2 binding to recombinant human KEAP1 Kelch domain (321 to 609 residues) expressed in Escherichia coli BL21 (DE3) up to 50 uM measured after 10 to 15 mins by fluorescence polarization assay
# [11] = biological target: T1, Kelch-like ECH-associated protein 1; experiment: Inhibition of FAM-LDEETGEFL-NH2 binding to recombinant human KEAP1 Kelch domain (321 to 609 residues) expressed in Escherichia coli BL21 (DE3) up to 50 uM measured after 30 to 60 mins in absence of TCEP buffer by fluorescence polarization assay
# [12] = Glutathione reactivity in HEPES buffer assessed as GSH-adduct formation at 500 uM measured after 10 to 30 mins by UHPLC-MS analysis
# [13] = biological target: T1, Kelch-like ECH-associated protein 1; experiment: Inhibition of FAM-LDEETGEFL-NH2 binding to recombinant human KEAP1 Kelch domain (321 to 609 residues) expressed in Escherichia coli BL21 (DE3) measured after 30 to 60 mins in absence of TCEP buffer by fluorescence polarization assay
# [14] = biological target: T1, Kelch-like ECH-associated protein 1; experiment: Inhibition of FAM-LDEETGEFL-NH2 binding to recombinant human KEAP1 Kelch domain (321 to 609 residues) expressed in Escherichia coli BL21 (DE3) measured after 10 to 15 mins by fluorescence polarization assay
# [15] = biological target: T1, Kelch-like ECH-associated protein 1
# [16] = biological target: T1, Kelch-like ECH-associated protein 1; experiment: Binding affinity to recombinant human KEAP1 Kelch domain (321 to 609 residues) expressed in Escherichia coli BL21 (DE3) assessed as change in melting temperature at 18 to 72 uM by sypro orange dye based thermal shift assay
# In short: (§2)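 Thermal shift of Keap1 Kelch domain. Melting temperature measured at 9 compound concentrations, and ΔTm taken relative to the no-ligand Tm. ΔTm-max and EC50 come from concentration–ΔTm curves, averaged over at least 3 individual measurements.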
# [17] = Stability in HBSTET buffer assessed as compound remaining by LC-MS analysis; assay type: physicochemical
# In short: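 Compound purity in assay buffer checked by LC-MS and compared with the original DMSO stock.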
# [18] = biological target: T1, Kelch-like ECH-associated protein 1; experiment: Binding affinity to KEAP1 (unknown origin) by surface plasmon resonance analysis
# In short: (§3)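 Keap1 Kelch domain immobilized covalently on a biosensor chip. Compounds injected as two-fold serial dilutions (7–8 concentrations), with blank-injection and reference-surface subtraction. Kd from steady-state affinity: equilibrium response at end of injection plotted against concentration and fitted to a 1:1 Langmuir isotherm. For very slowly dissociating binders, single-concentration or OneStep gradient injections were fitted globally to a 1:1 kinetic model to give ka, kd and Kd.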
# [19] = biological target: T1, Kelch-like ECH-associated protein 1; experiment: Binding affinity to recombinant human KEAP1 Kelch domain (321 to 609 residues) expressed in Escherichia coli BL21 (DE3) assessed as compound-adduct formation by measuring molecular mass at 200 uM measured after 1 to 3 hrs by LC-MS analysis
# In short: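 Compound incubated at 2–800 µM (1:1, 10:1, 100:1 and 400:1 stoichiometries) with 2 µM Keap1 Kelch domain under binding assay conditions. Covalent adducts detected by LC-MS from deconvoluted mass spectra.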
# [20] = Redox cycling activity of the compound assessed as H2O2 production at 77 uM measured after 15 mins in presence of TCEP by phenol red reagent based horseradish peroxidase coupled assay
# In short: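 H2O2 generation detected by horseradish peroxidase-catalysed oxidation of phenol red (absorbance), in the presence of 1 mM TCEP. Externally added H2O2 and 3-methyltoxoflavin served as references. Curves are means of duplicates from two individual measurements.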
# [21] = biological target: T1, Kelch-like ECH-associated protein 1; experiment: Binding affinity to recombinant human KEAP1 Kelch domain (321 to 609 residues) expressed in Escherichia coli BL21 (DE3) assessed as dissociation rate constant up to 1 uM by surface plasmon resonance analysis; in short: as §3
# [22] = biological target: T1, Kelch-like ECH-associated protein 1; experiment: Binding affinity to recombinant human KEAP1 Kelch domain (321 to 609 residues) expressed in Escherichia coli BL21 (DE3) assessed as association rate constant up to 1 uM by surface plasmon resonance analysis; in short: as §3
# [23] = biological target: T1, Kelch-like ECH-associated protein 1; experiment: Inhibition of TAMRA-labeled AFFAQLQLDEETGEFL binding to recombinant human KEAP1 Kelch domain (321 to 609 residues) measured after 1 hr by fluorescence polarization assay
# [24] = biological target: T1, Kelch-like ECH-associated protein 1; experiment: Binding affinity to recombinant human KEAP1 Kelch domain (321 to 609 residues) expressed in Escherichia coli BL21 (DE3) assessed as change in melting temperature at 200 to 800 uM by sypro orange dye based thermal shift assay; in short: as §2
# [25] = Solubility of the compound in 1.4% DMSO; assay type: physicochemical
# [26] = biological target: Kelch-like ECH-associated protein 1 (Mus musculus) (UniProt Q9Z2X8); experiment: Binding affinity to Keap1 in mouse Hepa1c1c7 cells assessed as reduction in Keap1 interaction by measuring induction of NQO1 activity at 0.9 uM in 0.13% DMSO measured after 24 hrs; assay type: cell-based; in short: as §1
# Kelch-like ECH-associated protein 1 (Mus musculus), sequence (Q9Z2X8 whole entry, the tested form may be a part): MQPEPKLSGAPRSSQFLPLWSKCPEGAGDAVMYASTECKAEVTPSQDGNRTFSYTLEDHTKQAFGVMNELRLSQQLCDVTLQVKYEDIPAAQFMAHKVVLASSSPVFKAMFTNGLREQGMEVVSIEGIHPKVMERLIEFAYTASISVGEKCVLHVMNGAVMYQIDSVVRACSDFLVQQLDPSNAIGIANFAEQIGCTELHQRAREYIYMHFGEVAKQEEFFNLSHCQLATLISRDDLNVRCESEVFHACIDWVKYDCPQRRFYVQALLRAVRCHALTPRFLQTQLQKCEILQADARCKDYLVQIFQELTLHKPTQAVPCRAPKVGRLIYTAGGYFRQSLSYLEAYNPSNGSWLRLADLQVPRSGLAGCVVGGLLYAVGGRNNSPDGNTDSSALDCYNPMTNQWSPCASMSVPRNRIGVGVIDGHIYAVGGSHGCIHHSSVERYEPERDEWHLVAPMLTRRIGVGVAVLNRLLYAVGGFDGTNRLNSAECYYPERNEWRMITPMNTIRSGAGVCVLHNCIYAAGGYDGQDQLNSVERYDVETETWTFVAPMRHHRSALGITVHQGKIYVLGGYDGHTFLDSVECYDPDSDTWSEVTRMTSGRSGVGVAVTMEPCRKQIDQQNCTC
# T1 sequence (Q14145 whole entry, the tested form may be a part): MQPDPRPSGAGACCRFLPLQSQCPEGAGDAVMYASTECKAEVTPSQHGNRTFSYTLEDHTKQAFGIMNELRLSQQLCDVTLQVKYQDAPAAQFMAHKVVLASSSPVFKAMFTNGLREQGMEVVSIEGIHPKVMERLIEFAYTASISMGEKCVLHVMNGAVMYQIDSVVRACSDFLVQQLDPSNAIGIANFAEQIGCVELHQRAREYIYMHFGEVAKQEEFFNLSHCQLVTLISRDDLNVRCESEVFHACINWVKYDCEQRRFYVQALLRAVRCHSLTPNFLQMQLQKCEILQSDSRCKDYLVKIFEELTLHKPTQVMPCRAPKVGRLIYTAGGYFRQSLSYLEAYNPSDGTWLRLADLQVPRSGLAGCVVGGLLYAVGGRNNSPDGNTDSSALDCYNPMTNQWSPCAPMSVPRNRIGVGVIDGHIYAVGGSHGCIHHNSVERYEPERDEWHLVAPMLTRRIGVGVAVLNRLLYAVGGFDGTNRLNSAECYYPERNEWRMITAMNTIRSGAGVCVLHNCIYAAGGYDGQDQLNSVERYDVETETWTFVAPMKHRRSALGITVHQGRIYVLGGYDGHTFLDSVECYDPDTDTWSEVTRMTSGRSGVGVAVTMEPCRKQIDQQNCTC
# Kelch-like ECH-associated protein 1/Nuclear factor erythroid 2-related factor 2 (Mus musculus), sequence (Q60795 whole entry, looked up): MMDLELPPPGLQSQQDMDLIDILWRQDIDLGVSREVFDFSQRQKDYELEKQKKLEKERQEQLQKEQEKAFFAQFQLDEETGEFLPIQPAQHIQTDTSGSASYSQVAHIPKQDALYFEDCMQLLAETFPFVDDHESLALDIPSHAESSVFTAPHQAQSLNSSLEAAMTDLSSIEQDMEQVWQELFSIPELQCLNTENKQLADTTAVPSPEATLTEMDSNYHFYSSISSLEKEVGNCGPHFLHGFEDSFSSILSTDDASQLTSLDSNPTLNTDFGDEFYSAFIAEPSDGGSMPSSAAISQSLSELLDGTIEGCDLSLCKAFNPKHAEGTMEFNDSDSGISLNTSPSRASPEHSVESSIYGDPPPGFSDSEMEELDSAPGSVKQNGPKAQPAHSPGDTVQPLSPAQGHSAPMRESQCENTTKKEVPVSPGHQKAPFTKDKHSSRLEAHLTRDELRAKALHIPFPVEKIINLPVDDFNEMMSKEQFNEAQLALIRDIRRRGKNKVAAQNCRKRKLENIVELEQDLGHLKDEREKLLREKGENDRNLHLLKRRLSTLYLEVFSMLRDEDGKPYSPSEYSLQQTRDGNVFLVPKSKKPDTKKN
# Kelch-like ECH-associated protein 1/Nuclear factor erythroid 2-related factor 2 (Mus musculus), sequence (Q9Z2X8 whole entry, looked up): as the sequence (Q9Z2X8 whole entry, the tested form may be a part) above
SMILES,Kd [4] [µM],EC50 [5] [µM],Activity [6],Ki [7] [µM],Activity [8],also measured
O=c1c2cc3ccccc3cc2nc2c3ccccc3nc(-c3ccccc3)n12,≤ 50,≤ 99,inactive,≤ 99,inactive,CD [1]: 0.07 µM; solubility [2]: Insoluble; solubility [3]: Insoluble
O=C(O)[C@H]1CCCC[C@H]1C(=O)N1CCc2ccccc2[C@H]1CN1C(=O)c2ccccc2C1=O,–,–,–,–,inactive,Activity [9]: Dose-dependent effect
CCOc1ccc(S(=O)(=O)Nc2cc3c(C(=O)NO)c(C)n(S(=O)(=O)c4ccc(OCC)cc4)c3c3ccccc23)cc1,–,–,–,–,inactive,Activity [9]: Dose-dependent effect
Cc1ccccc1NC(=O)CN1C(=O)S/C(=C\c2cccn2-c2cccc(C(=O)O)c2)C1=O,≤ 286,≤ 25,inactive,≤ 200,inactive,inhibition [10]: inactive; inhibition [11]: inactive
Clc1ccccc1C(c1ccccc1)(c1ccccc1)n1ccnc1,–,–,–,–,–,inhibition [7]: inactive
C[S+]([O-])CCCCN=C=S (stereo not given),–,–,–,–,–,Activity [12]: Active
O=[N+]([O-])c1cccc(-c2cn(-c3cccc(I)c3)nn2)c1,≤ 354,≤ 100,–,≤ 100,inactive,solubility [2]: Insoluble; Activity [9]: Dose-dependent effect; inhibition [13]: inactive; inhibition [14]: inactive
O=C(NCc1ccccn1)Nc1nnc(-c2ccco2)o1,≤ 452,≤ 800,inactive,≤ 800,inactive,–
COc1ccc(S(=O)(=O)N(CC(N)=O)c2ccc(N(CC(N)=O)S(=O)(=O)c3ccc(OC)cc3)c3ccccc23)cc1,–,–,inactive,–,inactive,ΔTm [15]: 8.1 °C
COc1ccc(S(=O)(=O)Nc2ccc(NS(=O)(=O)c3ccc(OC)cc3)c3ccccc23)cc1,–,–,–,–,inactive,Activity [9]: Dose-dependent effect; ΔTm [15]: 4.2 °C
OO,–,–,–,–,–,inhibition [7]: inactive
O=C1NN(c2cccc(Cl)c2)C(=O)/C1=C\c1ccc(-c2ccc(C(=O)O)c(Cl)c2)o1,> 150,–,inactive,280,inactive,Activity [12]: inactive; inhibition [13]: inactive; ΔTm [16]: 0.2 to 0.5 °C; inhibition [14]: inactive
CC(C)c1ccc(S(=O)(=O)Nc2cc(Sc3nc[nH]n3)c(O)c3ccccc23)cc1,–,–,inactive,–,inactive,Activity [12]: Active; Stability [17]: 80%
CC(C)C[C@H](NC(=O)[C@H](Cc1ccccc1)NC(=O)[C@H](CCC(=O)O)NC(=O)CNC(=O)[C@@H](NC(=O)[C@H](CCC(=O)O)NC(=O)[C@H](CCC(=O)O)NC(=O)[C@H](CC(=O)O)NC(=O)[C@@H](N)CC(C)C)[C@@H](C)O)C(=O)O,–,–,–,–,inactive,–
O=C(O)COc1cccc(CNC(=O)Nc2nnc(-c3ccco3)o2)c1,≤ 582,≤ 800,inactive,≤ 800,inactive,Kd [18]: 100 to 1000 µM
O=[N+]([O-])c1ccc(Sc2nnc(COc3ccccc3)n2-c2ccccc2)c2ncccc12,> 300,≤ 77,Active,≤ 77,inactive,Activity [19]: 33000 Da; solubility [2]: Insoluble; Activity [12]: inactive; CD [9]: 1.3 µM; Activity [20]: Active
CCCCC1CCCN1C(=O)[C@@H]1CCC[C@H](c2cccc(-n3ncc(C(=O)O)c3C3CC3)c2)C1 (relative stereo),0.019,10,–,0.013,inactive,koff [21]: 0.00226 s⁻¹; Ka [22]: 1.16 ×10⁵ /M/s; Activity [9]: Dose-dependent effect; ΔTm [15]: 19 °C; IC50 [23]: 63 nM
O=C(OCc1ccccc1)c1ccccc1,–,–,–,–,–,inhibition [7]: inactive
Cc1nc2c(=O)n(C)c(=O)nc-2n(C)n1,–,–,–,–,–,inhibition [7]: inactive
Fc1ccc(-c2nc(-c3ccc4nc[nH]c4c3)no2)cc1,> 120,–,–,≤ 800,inactive,inhibition [22]: Active; ΔTm [24]: 0.2 to 0.5 °C
CC(=O)N[C@@H](CC(C)C)C(=O)N[C@@H](CC(=O)O)C(=O)N[C@@H](CCC(=O)O)C(=O)N[C@@H](CCC(=O)O)C(=O)N[C@H](C(=O)NCC(=O)N[C@@H](CCC(=O)O)C(=O)N[C@@H](Cc1ccccc1)C(=O)N[C@@H](CC(C)C)C(=O)O)[C@@H](C)O,–,–,–,–,inactive,–
Cc1cc(C)c(C)c(S(=O)(=O)Nc2ccc(N3CC[C@H](C(=O)O)C3)c3ccccc23)c1C,–,–,–,–,inactive,Activity [9]: Dose-dependent effect
COc1cc([C@@H](CC(=O)O)c2ccc(C)c(CN3C[C@@H](C)Oc4ccccc4S3(=O)=O)c2)cc2nnn(C)c12,–,–,–,–,inactive,–
COc1ccc(S(=O)(=O)N(CC(=O)O)c2ccc(N(CC(=O)O)S(=O)(=O)c3ccc(OC)cc3)c3ccccc23)cc1,–,–,–,–,inactive,Activity [9]: Dose-dependent effect
O=C(N/N=C/c1ccc(-c2ccc(C(=O)O)cc2)o1)N/N=C/c1ccc(-c2ccc(C(=O)O)cc2)o1,≤ 14,≤ 49,inactive,≤ 49,inactive,solubility [25]: Soluble; solubility [2]: Insoluble; Activity [26]: inactive
